Compounds with a hit are over-represented: about 1.5% of the library has one in this group of screens.
OXTR ag: activates the human oxytocin receptor; P30559; 320,000 compounds, 0.32% hits; activation, % at 3 µM; CHO-OTR cells, Fluo-8 calcium fluorescence; normalized: DMSO 0%, oxytocin 100%;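 active means activation above the mean of all tested compounds plus 3 SD, cutoff set per screening run, cut at about 20% in these data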;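 further: peak over basal fluorescence ratio from a 100 s FLIPR kinetic read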
Target sequence (P30559 whole entry, looked up): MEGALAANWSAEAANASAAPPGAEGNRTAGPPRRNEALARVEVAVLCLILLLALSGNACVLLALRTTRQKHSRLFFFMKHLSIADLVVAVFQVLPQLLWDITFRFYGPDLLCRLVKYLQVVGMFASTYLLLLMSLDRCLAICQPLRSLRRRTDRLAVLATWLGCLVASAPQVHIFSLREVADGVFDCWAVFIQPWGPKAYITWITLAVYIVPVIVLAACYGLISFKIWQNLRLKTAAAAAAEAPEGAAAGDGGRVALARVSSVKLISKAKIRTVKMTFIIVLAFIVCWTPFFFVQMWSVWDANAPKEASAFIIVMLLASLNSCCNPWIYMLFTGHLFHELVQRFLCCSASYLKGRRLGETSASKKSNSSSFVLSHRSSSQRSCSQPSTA
OXTR potentiate: potentiators of human oxytocin receptor; 320,000 compounds, 0.061% hits; activation, % at 3 µM; P30559; AID 2445; CHO-OTR cells, Fluo-8 calcium fluorescence, potentiator mode; 0% = oxytocin EC15, 100% = EC100;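 active means activation above that plate's cutoff, the mean activation of tested compounds plus 3 SD, cut at about 6.6% in these data, passing the limit was not always enough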;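 further: 100% uses oxytocin at 75 nM as the full agonist control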
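System: human OTR in CHO cells / Also added: sub-maximal oxytocin, roughly EC15 / Control set: EC15 oxytocin low, 75 nM oxytocin high / Schedule: 6 min compound pre-incubation at room temperature, 100 s kinetic read / Compound: single-point 3.0 µM / Replication: singlicate / Technique: Fluo-8 calcium dye fluorescence / Read-out basis: % activation of max/min ratio relative to oxytocin controls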
V1R ag counter: counter-screen for oxytocin receptor agonists: human V1a receptor agonists; P37288; CHO-V1R cells, Fluo-8 calcium fluorescence, agonist mode; 0% DMSO, 100% 3 nM vasopressin; activation, % at 3 µM; 320,000 compounds, 0.25% hits; AID 2797;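 active means activation above the mean activation of all tested compounds plus 3 SD, per screening run, cut at about 20% in these data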;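 further: signal is peak over basal fluorescence ratio across a 100 second FLIPR read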
CHRM4 PAM: potentiates acetylcholine response at human M4 receptor; P08173; 360,000 compounds, 0.4% hits; activation, % at 3 µM; AID 624126; CHO-K1 hM4/Gqi5, Fluo-8 calcium fluorescence, ACh EC20; 0% = ACh EC20, 100% = maximal ACh;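 active means activation above its plate's cutoff, the mean activation of sample wells plus 3 SD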
CHRM4 agonist: CHRM4 agonism in calcium assay; P08173; CHO-K1 hM4/Gqi5, Fluo-8 calcium fluorescence; vehicle 0%, full acetylcholine response 100%; activation, % at 3 µM; 360,000 compounds, 0.14% hits; AID 624127;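 active means activation above the run mean over all test wells plus 3 SD, cut at about 32% in these data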;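 further: peak over basal fluorescence ratio per well then scaled between controls; 0% = DMSO wells and 100% = acetylcholine at EC100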
CHRM4 antagonist: antagonists of human muscarinic M4 receptor (CHRM4). P08173. CHO-hM4 cells, ACh EC80, Fluo-8 calcium fluorescence. inhibition, % at 3 µM. 360,000 compounds, 0.73% hits. AID 624125;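 active means inhibition above its plate's cutoff, the mean inhibition of sample wells plus 3 SD, cut at about 27% in these data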;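 further: 0% = acetylcholine EC80 with DMSO and 100% = DMSO without agonist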
* hit, by the source's call; x = no result shown.

SMILES | OXTR ag | OXTR potentiate | V1R ag counter | CHRM4 PAM | CHRM4 agonist | CHRM4 antagonist
O=[N+]([O-])c1ccc(-c2nn(-c3ccccc3)cc2/C=N/n2c(-c3ccncc3)n[nH]c2=S)cc1 | 0.7 | -6.1 | 0.2 | 4.7 | 0.2 | -2.5
CCn1c(CNc2ccc(C)cc2)nnc1SCC(=O)NCc1ccccc1 | -0.2 | 2.0 | -0.1 | 30.6* | 1.0 | 1.0
CC(NCc1ccc(OCC(N)=O)cc1)C12CC3CC(CC(C3)C1)C2 (stereo unspecified) | 1.8 | -0.7 | 1.8 | -14.9 | 1.5 | 28.9*
CCOC(=O)C1=CNS(=O)(=O)NC1c1ccc(C[C@H](NC(=O)CNC(=O)CCc2ccccc2)C(N)=O)cc1 (stereo partly specified) | x | x | x | 0.2 | 0.6 | -3.6
COc1ccc(CCNC(=O)CS(=O)(=O)c2cn(CC(=O)N3CCCC3)c3ccccc23)cc1OC | 0.7 | 5.8 | -0.5 | -1.9 | 1.3 | 26.6*
CCc1ccc(N/C(SC)=C(/C#N)C(N)=O)cc1 | -0.6 | 3.0 | -0.7 | 3.4 | -1.0 | -10.9
O=c1c(Cl)c(O)ccn1C1OC(CO)C(O)C1O (stereo unspecified) | x | x | x | 4.1 | 0.0 | -10.2
NCCc1c(-c2ccccc2)n(-c2ccccc2)c2ccccc12 | x | x | x | 1.0 | 6.5 | 4.8
CCCCNC(=O)CC(C(=O)N1CCc2ccccc21)n1ccnc1 (stereo unspecified) | -0.4 | -3.4 | 0.3 | 33.8* | 0.4 | 28.1*
Cc1cc(C(=O)OCC(=O)N2CCCC2)c2ccccc2n1 | 0.8 | 4.2 | -0.4 | -3.4 | 1.2 | -0.1
Cc1ccc(CN2CCC(CNC(=O)C3CCCN(c4ncnc5c4nc4n5CCCCC4)C3)CC2)cc1 (stereo unspecified) | -2.1 | -11.3 | -0.7 | -26.0 | 0.9 | 38.4*
CC1CCCCC1NC(=O)C1CCC(CNS(=O)(=O)c2ccc3c(c2)C(C)(C)C(=O)N3C)CC1 (stereo unspecified) | x | x | x | 8.8 | 2.2 | -9.2
Cc1ccc(C)c(N2CCN(CCCNC(=O)Cn3cc4c(n3)CCCCC4)CC2)c1 | 12.5 | -13.9 | 10.3 | -18.9 | -2.6 | 100.2*
N=c1sccn1CC(=O)NCCc1ccc(Cl)cc1Cl | 0.7 | -9.9 | 1.0 | -18.2 | 0.5 | 35.0*
Cc1nnsc1C(=O)N1CCCC(C)(C(=O)NS(=O)(=O)C2CC2)C1 (stereo unspecified) | x | x | x | 19.5* | 1.8 | -12.9
CN(c1ccccc1)S(=O)(=O)c1ccc(C(=O)N2CCCC2)cc1 | 0.1 | -8.2 | 0.2 | -1.2 | -0.5 | 2.4
CS(=O)(=O)NN1C(=O)c2ccccc2NC1c1cccs1 (stereo unspecified) | -0.2 | -1.3 | 1.9 | 10.8 | 3.3 | -3.8
CCOc1ccc(NC(=O)Cn2nc(C(N)=O)c3ccccc3c2=O)cc1S(=O)(=O)N1CCCC1 | 0.1 | -1.5 | 1.2 | 22.9* | 0.1 | -16.6
Cc1ccc(-c2c(C#N)c(N)n(-c3ccc(C)cc3)c(=O)c2C#N)cc1 | 10.2 | -11.0 | 9.1 | 8.9 | 6.2 | 2.8
CCCOc1ccc(C(=O)N2CCCc3ccccc32)cc1 | -1.9 | -9.7 | -0.6 | 11.4 | -3.1 | 2.8
CC(=O)c1cccc(N=C2NC(=O)CS2)c1 | -0.2 | -8.0 | -0.1 | 4.3 | -0.3 | 13.6
CC(C)n1nnc2c(=O)oc3ccccc3c21 | 0.0 | -2.8 | 0.3 | 4.3 | 0.6 | -13.1
CCOc1ccc(S(=O)(=O)Nc2cccc(C(=O)N3CC(C)OC(C)C3)c2)cc1 (stereo unspecified) | 1.8 | -14.1 | 2.2 | -4.8 | 1.6 | 3.7
COc1ccc(-c2noc(CN3CCCCC3c3nccn3C)n2)cc1 (stereo unspecified) | -0.3 | -1.5 | 0.2 | -18.1 | 0.3 | 10.3
O=C(O)c1ccc2c3c(cccc13)C(=O)N(c1ccccc1)C2=O | 1.1 | 1.0 | 1.8 | -0.1 | 1.1 | 0.4
SMILES | OXTR ag | OXTR potentiate | V1R ag counter | CHRM4 PAM | CHRM4 agonist | CHRM4 antagonist
COc1cc(NC(=S)NCCN2CCOCC2)cc(OC)c1 | -0.1 | -4.8 | -0.1 | 22.8* | 0.5 | -8.5
Cc1nc2c(OCc3ccc(C#N)cc3)cccn2c1N(C)C(=O)CCC1CCCC1 | x | x | x | -15.2 | 11.5 | 5.4
S=c1[nH]nc(Cc2ccccc2)n1Cc1ccco1 | 1.0 | 5.7 | 0.4 | -15.0 | -0.2 | 68.1*
O=C(COC(=O)c1ccc[nH]c1=O)NCCCc1ccccc1 | -0.2 | -2.8 | 1.1 | 0.5 | 1.3 | 10.4
O=C1CCC(C(=O)N2CCN(c3cnccn3)CC2)CN1CCc1ccc(Cl)cc1 (stereo unspecified) | x | x | x | -1.0 | 2.7 | -10.1
CN(C)c1ccc(CC(=O)N2CCCC(c3cc(C(=O)Nc4ccc(C(C)(C)C)cc4)no3)C2)cc1 (stereo unspecified) | x | x | x | -8.5 | 10.7 | 5.2
COc1ccc(C2NCCc3c2[nH]c2ccccc32)cc1CSc1nc2ccccc2s1 (stereo unspecified) | 8.0 | -6.7 | 2.7 | -12.3 | 9.0 | 31.7*
CC(C)c1ccc(S(=O)(=O)Nc2ccc(SC(F)F)cc2)cc1 | 0.0 | -11.7 | 2.7 | -14.1 | 6.3 | 28.1*
CCCCCc1ccc(OCCOCCn2c[n+](C)c3ccccc32)c(CCCCC)c1 | x | x | x | -19.3 | 2.2 | 57.8*
Cc1c(Cl)ccc2c1NC(=O)[C@]21N[C@@H](Cc2ccccc2)[C@H]2C(=O)N(c3ccc(F)cc3)C(=O)[C@H]21 | 26.6* | -12.5 | 23.9* | 4.8 | 22.0 | 22.5
OC(c1ccccc1)(c1ccccc1)C1CCN(CCCOc2cccc(OC(F)(F)F)c2)CC1 | x | x | x | -12.8 | 17.5 | 32.1*
Cc1cccc(NC(=O)CSc2nnc(-c3cc(C)n(-c4ccccc4)c3C)o2)c1C | 0.4 | -9.7 | 1.5 | 0.9 | 0.6 | -0.1
O=C(COC(=O)Cn1cnc2ccccc21)Nc1ccc(OC(F)F)cc1 | 1.4 | -5.2 | 0.2 | 21.4 | 1.6 | -20.2
O=C(Nc1ccc(F)cc1)Nc1cccnc1Cl | 1.0 | -0.6 | -1.0 | -16.6 | 3.5 | 32.3*
O=C(Nc1ccc(Cl)c(S(=O)(=O)N2CCOCC2)c1)[C@@H]1CCCN1C(=O)c1cccs1 | -0.4 | 1.3 | -0.6 | -4.2 | 1.5 | 11.7
CCC(Sc1nc2c(cnn2-c2ccc(Cl)cc2)c(=O)[nH]1)C(=O)OC (stereo unspecified) | -0.7 | -3.0 | 0.9 | -12.5 | -0.9 | 40.5*
C#CCOc1ccc(C2C3=C(COC3=O)Nc3cc4c(cc32)OCO4)cc1OC (stereo unspecified) | x | x | x | 22.0* | 2.4 | -10.8

Screens from PubChem BioAssay.
